Test results published in ChEMBL document CHEMBL1932986, “Synthesis and in vitro antimycobacterial activity of compounds derived from (R)- and (S)-2-amino-1-butanol - The crucial role of the configuration” (Eur J Med Chem, 2012).
≈ marks a conversion by molar mass, not a printed value. Calls of active or inactive are those of the source. The rule behind the calls is not given here.

How the values were obtained:
Format in all cases: functional
[1] = system: Mycobacterium tuberculosis; assay: Antimycobacterial activity against Mycobacterium tuberculosis H37Rv after 45 days
Method in brief: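 Canetti proportion method. Compound in DMSO is added to Löwenstein–Jensen egg medium before coagulation (30 min, 85 °C), tested at three levels plus a lower one where needed. Tubes are inoculated with H37Rv at 10⁵ cells/ml and incubated 45 days at 37 °C. Colony counts versus drug-free control give percentage inhibition.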

Bacillus subtilis = assay: Antibacterial activity against Bacillus subtilis ATCC 6633 at 50 mg/ml after 24 hrs by agar diffusion test; conditions: for zone of inhibition at 50000 µg/mL: ATCC 6633, 24 h, read-out: DIZ
Method in brief: (§1)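 Agar diffusion: wells in agar filled with […] DMSO solution of compound at various concentrations; diameter of clear zone around application point measured. Bacteria grown 24 h at 37 °C on nutrient agar. Compounds first screened at 50 mg/ml; those active then tested at lower concentrations. Bracketed value = lowest concentration (mg/ml) giving zone >11 mm, reported only if activity retained at ≤1.25 mg/ml.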

Bacillus = assay: Antibacterial activity against Bacillus idosus B 241 at 50 mg/ml after 24 hrs by agar diffusion test; conditions: for zone of inhibition at 50000 µg/mL: B 241, 24 h, read-out: DIZ; method in brief: as §1
Priestia megaterium = assay: Antibacterial activity against Bacillus megaterium NRRL 1353895 at 50 mg/ml after 24 hrs by agar diffusion test; conditions: for zone of inhibition at 50000 µg/mL: NRRL 1353895, 24 h, read-out: DIZ; method in brief: as §1
Bacillus mycoides = assay: Antibacterial activity against Bacillus mycoides DSMZ 274 at 50 mg/ml after 24 hrs by agar diffusion test; conditions: for zone of inhibition at 50000 µg/mL: DSMZ 274, 24 h, read-out: DIZ; method in brief: as §1
Bacillus cereus = assay: Antibacterial activity against Bacillus cereus ATCC 11778 at 50 mg/ml after 24 hrs by agar diffusion test; conditions: for zone of inhibition at 50000 µg/mL: ATCC 11778, 24 h, read-out: DIZ; method in brief: as §1
Acinetobacter johnsonii = assay: Antibacterial activity against Acinetobacter johnsonii ATCC 17909 at 50 mg/ml after 24 hrs by agar diffusion test; conditions: for zone of inhibition at 50000 µg/mL: ATCC 17909, 24 h, read-out: DIZ; method in brief: as §1
Staphylococcus aureus = assay: Antibacterial activity against Staphylococcus aureus NRRL B 313 at 50 mg/ml after 24 hrs by agar diffusion test; conditions: for zone of inhibition at 50000 µg/mL: NRRL B 313, 24 h, read-out: DIZ
Method in brief: (§2)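 Agar diffusion: bacteria grown 24 h at 37 °C on nutrient agar. Wells in the agar are filled with […] of compound solution in DMSO at various concentrations. The diameter of the clear zone around the application point is measured. Bracketed values give the lowest concentration (mg/ml) that produces a zone >11 mm. A first screen is run at 50 mg/ml.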

Micrococcus luteus [2] = assay: Antibacterial activity against Sarcina lutea ATCC 9341 at 50 mg/ml after 24 hrs by agar diffusion test; conditions: for zone of inhibition at 50000 µg/mL: ATCC 9341, 24 h, read-out: DIZ; method in brief: as §2
Micrococcus luteus [3] = assay: Antibacterial activity against Micrococcus luteus ATCC 9631 at 50 mg/ml after 24 hrs by agar diffusion test; conditions: for zone of inhibition at 50000 µg/mL: ATCC 9631, 24 h, read-out: DIZ; method in brief: as §1
Escherichia coli = assay: Antibacterial activity against Escherichia coli ATCC 8739 at 50 mg/ml after 24 hrs by agar diffusion test; conditions: for zone of inhibition at 50000 µg/mL: ATCC 8739, 24 h, read-out: DIZ; method in brief: as §1
Candida tropicalis = assay: Antifungal activity against Candida tropicalis ATCC 20336 at 50 mg/ml after 72 hrs by agar diffusion test; conditions: for zone of inhibition at 50000 µg/mL: ATCC 20336, 72 h, read-out: DIZ
Method in brief: (§3)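 Agar diffusion: yeasts grown on yeast peptone dextrose agar and fungi on potato dextrose agar. Wells are filled with […] of compound solution in DMSO at various concentrations, and the clear-zone diameter is measured. Bracketed values give the lowest concentration (mg/ml) that produces a zone >11 mm. A first screen is run at 50 mg/ml.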

Saccharomyces cerevisiae = assay: Antifungal activity against Saccharomyces cerevisiae ATCC 9763 at 50 mg/ml after 72 hrs by agar diffusion test; conditions: for zone of inhibition at 50000 µg/mL: ATCC 9763, 72 h, read-out: DIZ; method in brief: as §3
Penicillium chrysogenum = assay: Antifungal activity against Penicillium chrysogenum CECT 2802 at 50 mg/ml after 72 hrs by agar diffusion test; conditions: for zone of inhibition at 50000 µg/mL: CECT 2802, 72 h, read-out: DIZ; method in brief: as §3

SMILES	MIC [1]	zone of inhibition at 50000 µg/mL (Bacillus subtilis)	zone of inhibition at 50000 µg/mL (Bacillus)	zone of inhibition at 50000 µg/mL (Priestia megaterium)	zone of inhibition at 50000 µg/mL (Bacillus mycoides)	zone of inhibition at 50000 µg/mL (Bacillus cereus)	zone of inhibition at 50000 µg/mL (Acinetobacter johnsonii)	zone of inhibition at 50000 µg/mL (Staphylococcus aureus)	zone of inhibition at 50000 µg/mL (Micrococcus luteus [2])	zone of inhibition at 50000 µg/mL (Micrococcus luteus [3])	zone of inhibition at 50000 µg/mL (Escherichia coli)	zone of inhibition at 50000 µg/mL (Saccharomyces cerevisiae)	diameter of the inhibition zone (DIZ) (Escherichia coli)	diameter of the inhibition zone (DIZ) (Candida tropicalis)	diameter of the inhibition zone (DIZ) (Saccharomyces cerevisiae)	diameter of the inhibition zone (DIZ) (Bacillus subtilis)	diameter of the inhibition zone (DIZ) (Bacillus)	diameter of the inhibition zone (DIZ) (Acinetobacter johnsonii)	diameter of the inhibition zone (DIZ) (Staphylococcus aureus)	diameter of the inhibition zone (DIZ) (Penicillium chrysogenum)	other results
CC[C@H](CO)NCc1cccc2ccccc12	21.8 µM (≈ 5 µg/mL)	17 mm	18 mm	10 mm	18 mm	15 mm	20 mm	16 mm	13 mm	17 mm	28 mm	32 mm	–	–	–	–	–	–	–	–	zone of inhibition at 50000 µg/mL (Candida tropicalis): 30 mm; zone of inhibition at 50000 µg/mL (Penicillium chrysogenum): 22 mm
CC[C@H](CO)NCc1ccccc1O	25.6 µM (≈ 5 µg/mL)	17 mm	11 mm	12 mm	14 mm	14 mm	13 mm	12 mm	12 mm	11 mm	–	–	inactive	inactive	inactive	–	–	–	–	–	zone of inhibition at 50000 µg/mL (Penicillium chrysogenum): 12 mm
CC[C@H](CO)NC1c2ccccc2-c2ccccc21	19.7 µM (≈ 5 µg/mL)	–	15 mm	22 mm	17 mm	–	16 mm	12 mm	17 mm	17 mm	12 mm	22 mm	–	–	–	inactive	–	–	–	–	diameter of the inhibition zone (DIZ) (Bacillus cereus): inactive; zone of inhibition at 50000 µg/mL (Candida tropicalis): 17 mm; zone of inhibition at 50000 µg/mL (Penicillium chrysogenum): 20 mm
CC[C@H](CO)NC(c1ccccc1)(c1ccccc1)c1ccccc1	> 15.1 µM	12 mm	–	–	–	–	–	–	–	–	–	–	inactive	inactive	inactive	–	inactive	inactive	inactive	inactive	diameter of the inhibition zone (DIZ) (Priestia megaterium): inactive; diameter of the inhibition zone (DIZ) (Bacillus mycoides): inactive; diameter of the inhibition zone (DIZ) (Bacillus cereus): inactive; diameter of the inhibition zone (DIZ) (Micrococcus luteus [2]): inactive; diameter of the inhibition zone (DIZ) (Micrococcus luteus [3]): inactive
CC[C@H](CO)NS(=O)(=O)c1ccc(NC(C)=O)cc1	> 17.5 µM	–	–	–	–	–	–	–	–	–	–	–	inactive	inactive	inactive	inactive	inactive	inactive	inactive	–	diameter of the inhibition zone (DIZ) (Priestia megaterium): inactive; diameter of the inhibition zone (DIZ) (Bacillus mycoides): inactive; diameter of the inhibition zone (DIZ) (Bacillus cereus): inactive; diameter of the inhibition zone (DIZ) (Micrococcus luteus [2]): inactive; diameter of the inhibition zone (DIZ) (Micrococcus luteus [3]): inactive
CC[C@H](CO)Nc1cccc(Br)n1	20.4 µM (≈ 5 µg/mL)	13 mm	17 mm	15 mm	13 mm	19 mm	14 mm	14 mm	17 mm	18 mm	17 mm	10 mm	–	–	–	–	–	–	–	–	zone of inhibition at 50000 µg/mL (Candida tropicalis): 25 mm; zone of inhibition at 50000 µg/mL (Penicillium chrysogenum): 17 mm
CC[C@H](CO)N(CC(=O)Nc1c(C)cccc1C)CC(=O)Nc1c(C)cccc1C	> 12.2 µM	–	10 mm	–	12 mm	11 mm	–	15 mm	–	12 mm	–	–	inactive	inactive	inactive	inactive	–	inactive	–	inactive	diameter of the inhibition zone (DIZ) (Priestia megaterium): inactive; diameter of the inhibition zone (DIZ) (Micrococcus luteus [2]): inactive
CC[C@H](CO)NCc1ccnc2ccccc12	21.7 µM (≈ 5 µg/mL)	10 mm	12 mm	11 mm	16 mm	13 mm	13 mm	14 mm	13 mm	10 mm	20 mm	–	–	–	–	–	–	–	–	–	zone of inhibition at 50000 µg/mL (Penicillium chrysogenum): 20 mm
CC[C@H](CO)NCc1ccccc1OC	> 23.9 µM	10 mm	15 mm	11 mm	11 mm	13 mm	10 mm	10 mm	–	11 mm	–	16 mm	inactive	inactive	–	–	–	–	–	inactive	–
CC[C@H](CO)NC(=S)Nc1ccccc1	> 22.3 µM	–	–	13 mm	12 mm	14 mm	12 mm	–	12 mm	12 mm	16 mm	15 mm	–	–	–	inactive	inactive	–	inactive	–	zone of inhibition at 50000 µg/mL (Candida tropicalis): 16 mm
CC[C@H](CO)N(Cc1cc2c(cc1Cl)OCO2)Cc1cc2c(cc1Cl)OCO2	> 11.7 µM	–	–	10 mm	–	–	–	–	10 mm	–	–	–	inactive	inactive	inactive	inactive	inactive	inactive	inactive	inactive	diameter of the inhibition zone (DIZ) (Bacillus mycoides): inactive; diameter of the inhibition zone (DIZ) (Bacillus cereus): inactive
CC[C@H](CO)N1C(=O)c2cccc3c(Br)ccc(c23)C1=O	> 14.4 µM	–	–	–	–	–	–	–	–	–	–	–	–	inactive	inactive	inactive	inactive	inactive	inactive	inactive	diameter of the inhibition zone (DIZ) (Priestia megaterium): inactive; diameter of the inhibition zone (DIZ) (Bacillus mycoides): inactive; diameter of the inhibition zone (DIZ) (Micrococcus luteus [3]): inactive
CC[C@H](CO)NC(=O)c1ccccc1Br	> 18.4 µM	–	–	–	–	–	–	–	–	–	–	–	–	inactive	inactive	inactive	inactive	inactive	inactive	inactive	diameter of the inhibition zone (DIZ) (Priestia megaterium): inactive; diameter of the inhibition zone (DIZ) (Bacillus mycoides): inactive; diameter of the inhibition zone (DIZ) (Bacillus cereus): inactive; diameter of the inhibition zone (DIZ) (Micrococcus luteus [2]): inactive; diameter of the inhibition zone (DIZ) (Micrococcus luteus [3]): inactive
